{
  "source": "ChEMBL document CHEMBL3525987",
  "about": "“Assessment of exposure of metabolites in preclinical species and humans at steady state from the single-dose radiolabeled absorption, distribution, metabolism, and excretion studies: a case study” (Drug Metab Dispos, 2012)",
  "key": {"Homo sapiens [1]": {"test_system": "Homo sapiens", "test": "Cmax in human at 100 mg, po", "conditions": "in vivo"}, "Homo sapiens [2]": {"test_system": "Homo sapiens", "test": "Tmax as total radioactivity in human plasma at 100 mg, po administered as single dose by LC-MS/MS analysis", "assay_type": "ADME, organism-based", "parameters": "dosed compound name [14C]lixivaptan", "conditions": "in vivo", "how_it_was_run": "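Single oral 100 mg [14C]drug to healthy male volunteers; plasma at 0.25-144 h. Parent by validated LC-MS/MS, total radioactivity by LSC as ng-equiv/ml; Tmax from observed data; t1/2 = 0.693/kel from log-linear terminal regression.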"}, "Rattus norvegicus [3]": {"test_system": "Rattus norvegicus", "test": "AUC (0 to 24 hrs) in male Sprague-Dawley rat at 10 mg/kg, po administered as single dose via gavage", "assay_type": "ADME, organism-based, Plasma", "parameters": "time < 24 hr, dose 10 mg/kg, dosed compound name [14C]lixivaptan, route oral", "conditions": "in vivo", "how_it_was_run": "(§1)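 Sprague-Dawley rats (9/gender) were fasted 18 h and gavaged once with [14C]lixivaptan at 10 mg/kg (10 ml/kg), about 29.8 µCi/mg, suspended in deionized water with pluronic F68. Plasma came by cardiac puncture under isoflurane at 1, 8 and 24 h (3/gender/time) and was extracted twice with 2 volumes of acetonitrile. C18 radio-HPLC with a flow scintillation detector gave percent of plasma radioactivity per peak.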"}, "Rattus norvegicus [4]": {"test_system": "Rattus norvegicus", "test": "AUC(0 to t) as total radioactivity in female Sprague-Dawley rat plasma at 10 mg/kg, po administered as single dose via gavage by LC-MS/MS analysis", "assay_type": "ADME, organism-based", "parameters": "dose 10 mg/kg, dosed compound name [14C]lixivaptan, route oral", "conditions": "in vivo", "how_it_was_run": "(§2)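 Jugular-cannulated Sprague-Dawley rats (5/gender) were fasted 18 h and gavaged once with 10 mg/kg [14C]lixivaptan suspended in water/pluronic F68. K2EDTA blood was taken at 0.25–168 h, with donor blood replaced from 1 h on. Total radioactivity was read by LSC (ng-equiv/ml) and parent by validated LC-MS/MS. Noncompartmental Cmax, log-linear kel and trapezoidal AUC followed.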"}, "Homo sapiens [5]": {"test_system": "Homo sapiens", "test": "AUC(0 to t) as total radioactivity in human plasma at 100 mg, po administered as single dose by LC-MS/MS analysis", "assay_type": "ADME, organism-based", "parameters": "dosed compound name [14C]lixivaptan", "conditions": "in vivo", "how_it_was_run": "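Fasted healthy males took one oral 100 mg (200 µCi) [14C]lixivaptan dose. Plasma was drawn from predose to 144 h. Total radioactivity was measured by LSC and converted to ng-equiv/ml via the dose specific activity; lixivaptan by validated LC-MS/MS. Noncompartmental analysis: Cmax observed; kel by log-linear regression; AUC0-t by linear trapezoid; extrapolation as Cest/kel.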"}, "Homo sapiens [6]": {"test_system": "Homo sapiens", "test": "AUC in human at 100 mg, po qd for 7 days", "assay_type": "ADME, organism-based, Plasma", "parameters": "dosed compound name [14C]lixivaptan", "conditions": "in vivo, 168 h"}, "Homo sapiens [7]": {"test_system": "Homo sapiens", "test": "Total drug recovery in human at […], po administered as single dose measured after 168 hrs by liquid scintillation counting", "assay_type": "ADME, organism-based", "parameters": "dosed compound name [14C]lixivaptan, route oral", "conditions": "in vivo", "how_it_was_run": "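Healthy male volunteers given a single 100 mg (200 μCi) oral dose as 2×50-mg capsules with 250 ml water, fasted ≥10 h before and 4 h after dosing. Urine collected at 0-4, 4-8, 8-12, 12-24 h, then every 24 h to 168 h; feces collected as passed to 168 h. Feces homogenized (20% w/w) and combusted; radioactivity measured by LSC.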"}, "[8]": {"test": "Retention time of the compound by HPLC analysis", "assay_type": "physicochemical", "parameters": "dosed compound name [14C]lixivaptan"}, "Canis familiaris [9]": {"test_system": "Canis familiaris", "test": "Drug level in beagle dog plasma at 10 mg/kg, po administered as single dose measured after 24 hrs by liquid scintillation counting", "assay_type": "ADME, organism-based, Canis lupus familiaris", "parameters": "dose 10 mg/kg, dosed compound name [14C]lixivaptan, route oral", "conditions": "in vivo", "how_it_was_run": "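Four male beagles fasted 18 h were gavaged once with [14C]lixivaptan at 10 mg/kg (2 ml/kg). The 5.0 mg/ml suspension was in deionized water with pluronic F68 (1.04 µCi/mg). Jugular K2EDTA plasma was taken at 2, 8 and 24 h and extracted twice with 2 volumes of acetonitrile. Profiling used C18 radio-HPLC (ammonium formate/acetonitrile gradient) with on-line flow scintillation detection. Each peak is reported as percent of plasma radioactivity.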"}, "Homo sapiens [10]": {"test_system": "Homo sapiens", "test": "Drug level in human plasma at 100 mg, po administered as single dose measured after 12 hrs by liquid scintillation counting", "assay_type": "ADME, organism-based", "parameters": "dosed compound name [14C]lixivaptan", "conditions": "in vivo", "how_it_was_run": "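Healthy male volunteers fasted ≥10 h, given single oral 100 mg (200 µCi) [14C]drug as two 50-mg capsules with 250 ml water. Plasma (from ~50 ml blood) at 0.5, 2, 4, 8, 12, 24, 36 h, profiled per subject. Acetonitrile extraction, C18 radio-HPLC with 0.2% formic acid acetonitrile/water gradient, on-line radioactivity detection as % plasma radioactivity; ng-equiv/ml from % × total radioactivity.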"}, "[11]": {"test": "Drug recovery in feces of female Sprague-Dawley rat at 10 mg/kg, po administered as single dose via gavage measured after 168 hrs by liquid scintillation counting", "assay_type": "ADME, organism-based", "parameters": "dose 10 mg/kg, dosed compound name [14C]lixivaptan, route oral", "conditions": "in vivo", "how_it_was_run": "(§3)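 Intact SD rats (3/gender) dosed by gavage with [14C]drug 10 mg/kg (10 ml/kg, pluronic F68/water), housed in metabolism cages; urine and feces at 0-8, 8-24 h, then every 24 h to 7 days. Urine counted by LSC; feces homogenized 20% w/w in water, combusted, trapped CO2 counted; cage wash/debris included; % of dose.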"}, "Rattus norvegicus [12]": {"test_system": "Rattus norvegicus", "test": "Tmax as total radioactivity in male Sprague-Dawley rat plasma at 10 mg/kg, po administered as single dose via gavage by LC-MS/MS analysis", "assay_type": "ADME, organism-based", "parameters": "dose 10 mg/kg, dosed compound name [14C]lixivaptan, route oral", "conditions": "in vivo", "how_it_was_run": "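Jugular-vein cannulated SD rats (5/gender) given gavage [14C]drug 10 mg/kg in pluronic F68/water; K2EDTA blood 0.25-168 h with donor blood replacement. Parent by validated LC-MS/MS, radioactivity by LSC; Tmax observed; t1/2 = 0.693/kel by terminal log-linear regression.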"}, "[13]": {"test": "Drug recovery in urine of female Sprague-Dawley rat at 10 mg/kg, po administered as single dose via gavage measured after 168 hrs by liquid scintillation counting", "assay_type": "ADME, organism-based", "parameters": "dose 10 mg/kg, dosed compound name [14C]lixivaptan, route oral", "conditions": "in vivo", "how_it_was_run": "as §3"}, "[14]": {"test": "Drug recovery in feces of human at […], po administered as single dose measured after 168 hrs by liquid scintillation counting", "assay_type": "ADME, organism-based", "parameters": "dosed compound name [14C]lixivaptan, route oral", "conditions": "in vivo", "how_it_was_run": "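Healthy male volunteers given single oral 100 mg (200 µCi) [14C]drug capsules after ≥10 h fast. Urine at 0-4, 4-8, 8-12, 12-24 h then 24-h intervals; feces as passed, to 168 h. Urine LSC; feces homogenized in water, combusted, LSC; % of dose.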"}, "Rattus norvegicus [15]": {"test_system": "Rattus norvegicus", "test": "Cmax as total radioactivity in female Sprague-Dawley rat plasma at 10 mg/kg, po administered as single dose", "assay_type": "ADME, organism-based", "parameters": "dose 10 mg/kg, dosed compound name [14C]lixivaptan, route oral", "conditions": "in vivo", "how_it_was_run": "as §2"}, "Canis familiaris [16]": {"test_system": "Canis familiaris", "test": "Drug recovery in cage wash/debris of male beagle dog at 10 mg/kg, po administered as single dose via gavage measured after 168 hrs by liquid scintillation counting", "assay_type": "ADME, organism-based, Canis lupus familiaris", "parameters": "dose 10 mg/kg, dosed compound name [14C]lixivaptan, route oral", "conditions": "in vivo", "how_it_was_run": "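Four male beagles got 10 mg/kg (2 ml/kg) [14C]drug suspension (5.0 mg/ml, pluronic F68/water, 1.04 µCi/mg) by gavage. Urine and feces collected over dry ice at 0-8, 8-24 h, then every 24 h to 7 days; urine by LSC, fecal homogenates combusted then LSC; cage wash/debris included; % of dose.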"}, "Canis familiaris [17]": {"test_system": "Canis familiaris", "test": "Half life as total radioactivity in male beagle dog plasma at 10 mg/kg, po administered as single dose by LC-MS/MS analysis", "assay_type": "ADME, organism-based, Canis lupus familiaris", "parameters": "dose 10 mg/kg, dosed compound name [14C]lixivaptan, route oral", "conditions": "in vivo", "how_it_was_run": "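Male beagles given 10 mg/kg [14C]drug oral suspension; jugular K2EDTA blood at 0.25-168 h. Parent by validated LC-MS/MS, total radioactivity by LSC; Tmax observed; t1/2 = 0.693/kel from terminal log-linear regression.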"}, "Rattus norvegicus [18]": {"test_system": "Rattus norvegicus", "test": "Drug level in female Sprague-Dawley rat plasma at 10 mg/kg, po administered as single dose via gavage measured after 8 hrs by liquid scintillation counting", "assay_type": "ADME, organism-based", "parameters": "dose 10 mg/kg, dosed compound name [14C]lixivaptan, route oral", "conditions": "in vivo", "how_it_was_run": "as §1"}, "Rattus norvegicus [19]": {"test_system": "Rattus norvegicus", "test": "AUC(0 to infinity) as total radioactivity in male Sprague-Dawley rat plasma at 10 mg/kg, po administered as single dose via gavage […]", "assay_type": "ADME, organism-based", "parameters": "time infinity, dose 10 mg/kg, dosed compound name [14C]lixivaptan, route oral", "conditions": "in vivo", "how_it_was_run": "as §2"}},
  "data": [
    {"smiles": "Cc1ccc(F)cc1[14C](=O)Nc1ccc(C(=O)N2Cc3cccn3Cc3ccccc32)c(Cl)c1", "values": [
      {"measurement": "Cmax", "setting": "Homo sapiens [1]", "value": 454, "unit": "ngequiv/ml"},
      {"measurement": "Tmax", "setting": "Homo sapiens [2]", "value": 1.2, "unit": "h"},
      {"measurement": "AUC", "setting": "Rattus norvegicus [3]", "value": 632, "unit": "ng.Eq.hr/ml"},
      {"measurement": "AUCt", "setting": "Rattus norvegicus [4]", "value": 36700, "unit": "ng.Eq.hr/ml"},
      {"measurement": "AUCt", "setting": "Homo sapiens [5]", "value": 24700, "unit": "ng.Eq.hr/ml"},
      {"measurement": "AUC", "setting": "Homo sapiens [6]", "value": 1860, "unit": "ng.Eq.hr/ml"},
      {"measurement": "Radiolabel recovery", "setting": "Homo sapiens [7]", "value": 84.2, "unit": "%"},
      {"measurement": "Retention_time", "setting": "[8]", "value": 34.3, "unit": "min"},
      {"measurement": "Compound recovery", "setting": "Canis familiaris [9]", "value": 7.4, "unit": "%"},
      {"measurement": "Compound recovery", "setting": "Homo sapiens [10]", "value": 5.6, "unit": "%"},
      {"measurement": "Radiolabel recovery", "setting": "[11]", "value": 92, "unit": "%"},
      {"measurement": "Tmax", "setting": "Rattus norvegicus [12]", "value": 3.2, "unit": "h"},
      {"measurement": "Radiolabel recovery", "setting": "[13]", "value": 7.6, "unit": "%"},
      {"measurement": "Radiolabel recovery", "setting": "[14]", "value": 63.7, "unit": "%"},
      {"measurement": "Cmax", "setting": "Rattus norvegicus [15]", "value": 1960, "unit": "ngequiv/ml"},
      {"measurement": "Radiolabel recovery", "setting": "Canis familiaris [16]", "value": 4.9, "unit": "%"},
      {"measurement": "t1/2", "setting": "Canis familiaris [17]", "value": 69.7, "unit": "h"},
      {"measurement": "Compound recovery", "setting": "Rattus norvegicus [18]", "value": 12.2, "unit": "%"},
      {"measurement": "AUC", "setting": "Rattus norvegicus [19]", "value": 67100, "unit": "ng.Eq.hr/ml"}
    ]}
  ]
}
